Experimental data from different studies.
Target: Fibroblast growth factor receptor 4 (FGFR4, Homo sapiens, UniProt P22455)

SMILES	test	setting	remaining binding
O=C(c1ccc(Nc2ncc(Cl)c(-c3ccc(Cl)s3)n2)cc1)N1CCC(N2CCCC2)CC1	binding, competition with immobilised ligand	1 µM	60%
CS(=O)(=O)NCC[C@H](NC(=O)c1cncc2c1cnn2-c1ccc(F)cc1)c1ccnc(S(C)(=O)=O)c1	cell-free assay, competition with immobilised ligand	1 µM	100%
C[C@@H]1CCN(c2nccc(-c3cnn4ncccc34)n2)C1	binding	1 µM	100%
C[C@@H]1CN(c2cc(-c3nn(C)c4ccc(OC5(C)CC5)cc34)ncn2)C[C@H](C)O1	cell-free assay, competition with immobilised ligand	1 µM	100%
COc1ccnn2ncc(-c3ccnc(N(C)C)n3)c12	binding	1 µM	100%
CCOCCn1cc(C(=O)Nc2ccc(-n3nc(-c4cccnc4)cc3C(F)(F)F)cn2)ccc1=O	cell-free assay, competition with immobilised ligand	1 µM	100%
N[C@@H]1CCN(c2nccc(-c3cnn4ncccc34)n2)C1	binding	1 µM	96%
O=C(c1ccc(Nc2nccc(-c3cc4ccccc4s3)n2)cc1)N1CCC(N2CCCC2)CC1	binding, competition with immobilised ligand	1 µM	99%
CN(c1ccnc(CNc2nc(Nc3ccc4c(c3)CC(=O)N4)ncc2C(F)(F)F)n1)S(C)(=O)=O	cell-free assay, competition with immobilised ligand	1 µM	83%
CN(CCCC(F)(F)F)c1nccc(-c2cnn3ncccc23)n1	binding	1 µM	96%
N#CC1(c2ccccn2)CCN(Cc2cc(C(=O)N3CCCC3)c(=O)n3ccccc23)CC1	cell-free assay, competition with immobilised ligand	1 µM	90%
CN(C)c1nccc(-c2cnn3ncccc23)n1	binding	1 µM	100%
Nc1ncc2c(n1)-c1c([nH]c3ccc(C#CC4CC4)cc13)CCCC2	binding, competition with immobilised ligand	1 µM	98%
c1cnn2ncc(-c3ccnc(N4CCC45COC5)n3)c2c1	binding	1 µM	91%
COc1ncc2cc3ccccc3nc2c1C#N	cell-free assay, competition with immobilised ligand	5 µM	88%
COc1cnc(Nc2cccc(S(N)(=O)=O)c2)nc1N1CCN(c2ccccc2)C(=O)C1	binding, competition with immobilised ligand	1 µM	100%
Cc1cnc(Nc2ccc(C(=O)N3CCC(N4CCCC4)CC3)cc2)nc1-c1cc2ccccc2s1	binding, competition with immobilised ligand	1 µM	76%
F[C@@H]1CCN(c2nccc(-c3cnn4ncccc34)n2)C1	binding	1 µM	100%
Cc1c(C(=O)O)cc(-c2ccc(C3CCNCC3)cc2)c2ccc(-c3ccc(C(F)(F)F)cc3)cc12	cell-free assay, competition with immobilised ligand	1 µM	100%
O=C(Nc1c[nH]nc1C(=O)NC1CCNCC1)c1cc(F)cc(F)c1	binding, competition with immobilised ligand	1 µM	100%
C[C@H](c1ccc(F)cc1)N(Cc1cccc(C(=O)O)c1)C(=O)c1cnc2ccccc2c1	cell-free assay, competition with immobilised ligand	1 µM	91%
COc1cnc(Nc2cccc(S(N)(=O)=O)c2)nc1N1CCN(c2ccccc2)CC1	binding, competition with immobilised ligand	1 µM	98%
